Results published in paper PMC7781011 (Journal of Inflammation Research, 2020).

Tests used:
human COX-2 [1] = biological target: T1, human COX-2 (Homo sapiens, UniProt P35354); test: Binding assay using isothermal titration calorimetry
T1 sequence (P35354 18-604): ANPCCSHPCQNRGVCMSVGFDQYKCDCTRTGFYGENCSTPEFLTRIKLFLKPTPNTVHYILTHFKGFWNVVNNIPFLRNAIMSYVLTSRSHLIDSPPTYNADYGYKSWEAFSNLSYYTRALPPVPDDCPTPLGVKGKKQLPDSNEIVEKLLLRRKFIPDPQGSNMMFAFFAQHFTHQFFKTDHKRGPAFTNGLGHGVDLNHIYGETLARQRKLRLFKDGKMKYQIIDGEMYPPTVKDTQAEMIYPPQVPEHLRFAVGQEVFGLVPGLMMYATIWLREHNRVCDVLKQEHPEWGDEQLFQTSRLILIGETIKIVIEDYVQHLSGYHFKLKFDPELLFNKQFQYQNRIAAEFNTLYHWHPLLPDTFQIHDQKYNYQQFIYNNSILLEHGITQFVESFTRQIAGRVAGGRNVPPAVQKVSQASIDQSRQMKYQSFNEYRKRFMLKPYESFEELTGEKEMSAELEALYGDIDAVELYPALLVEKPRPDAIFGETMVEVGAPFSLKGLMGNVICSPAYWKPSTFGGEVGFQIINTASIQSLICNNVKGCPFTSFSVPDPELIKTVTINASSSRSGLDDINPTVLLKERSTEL
In short: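 Serial injections of test compound (up to 1 mM) into enzyme-containing cell at 1 mM protein, both dissolved in PBS and degassed before use. Titration continued until heat signal approached zero at saturation. Isotherm fitted to obtain dissociation constant KD.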

human COX-2 [2] = biological target: T1, human COX-2; test: Circular dichroism, change in secondary structure; conditions: CD, Human COX-2, LFA-9 10 µM
In short: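 Native and compound-treated (0.1–10 µM) enzymes in PBS pH 7.4 at final protein 200 µM. CD spectra corrected by subtracting buffer blanks. Percent change in secondary structure (α-helix, β-sheet) calculated with the CAPITO analysis server.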

human COX-2 [3] = biological target: T1, human COX-2; test: Cell-free fluorometric COX-2 assay; format: biochemical; conditions: up to the tested range of 1 mM

Q: `CC1(C)Cc2c(-c3ccccc3)c(-c3ccc(Cl)cc3)c(CC(=O)NCC(=O)O)n2C1` [LFA-9, 2-[[2-[2-(4-chlorophenyl)-6,6-dimethyl-1-phenyl-5,7-dihydropyrrolizin-3-yl]acetyl]amino]acetic acid] was tested. Which Kd (human COX-2 [1]) did it give?
A: > 1 mM

Q: What about the “Change in Secondary Structure” value (human COX-2 [2]) of the same compound?
A: No change in secondary structure

Q: What about the “inhibition of COX-2 activity” value (human COX-2 [3]) of the same compound?
A: did not show inhibition
